Measurements taken from ChEMBL document CHEMBL1123060, “Substrate specificity of pyroglutamylaminopeptidase” (J Med Chem, 1985).

Columns and labels:
[1] = Inhibition of pyroglutamylaminopeptidase at a dose of 6.51 mM relative to 2-Oxo-hexahydro-pyrimidine-4-carboxylic acid; conditions: 6510 µM
How it was run: (§1)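 Enzyme purchased commercially, 5.5 units per digestion in pH 8.0 phosphate deblocking buffer (5% glycerol, 5 mM DTT, 10 mM EDTA, N2/Ar-purged). Preincubated 3 min at 37 °C, then substrate plus Leu internal standard added with the inhibitor at the stated level and digested 180 min at 37 °C. Gly-Ile released was quantitated by amino acid analysis. Values are cleavage relative to the uninhibited digest (set to 1.0), from a single experiment.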

[2] = Inhibition of pyroglutamylaminopeptidase at a dose of 13.02 mM relative to Pyrrolidin-2-one-CO-Gly-Ile; conditions: 13020 µM; how it was run: as §1
[3] = Inhibition of pyroglutamylaminopeptidase at a dose of 13.02 mM relative to 2-Oxo-hexahydro-pyrimidine-4-carboxylic acid; conditions: 13020 µM; how it was run: as §1
[4] = Inhibition of pyroglutamylaminopeptidase at a dose of 6.51 mM relative to Pyrrolidin-2-one-CO-Gly-Ile; conditions: 6510 µM; how it was run: as §1
[5] = Inhibition of pyroglutamylaminopeptidase at a dose of 16.64 mM relative to Pyrrolidin-2-one-CO-Gly-Ile; conditions: 16640 µM; how it was run: as §1
[6] = Inhibition of pyroglutamylaminopeptidase at a dose of 8.32 mM relative to Pyrrolidin-2-one-CO-Gly-Ile; conditions: 8320 µM; how it was run: as §1
[7] = Inhibition of pyroglutamylaminopeptidase at a dose of 16.64 mM relative to 2-Oxo-hexahydro-pyrimidine-4-carboxylic acid; conditions: 16640 µM; how it was run: as §1
[8] = Inhibition of pyroglutamylaminopeptidase at a dose of 8.32 mM relative to 2-Oxo-hexahydro-pyrimidine-4-carboxylic acid; conditions: 8320 µM; how it was run: as §1

| Compound | Hydrolysis rate [1] | Hydrolysis rate [2] | Hydrolysis rate [3] | Hydrolysis rate [4] | Hydrolysis rate [5] | Hydrolysis rate [6] | Hydrolysis rate [7] | Hydrolysis rate [8] |
| --- | --- | --- | --- | --- | --- | --- | --- | --- |
| O=C1NCC(C(=O)O)N1 (configuration not stated) | 0.533 | 0.707 | 0.308 | 0.854 | – | – | – | – |
| O=C1NCCC(C(=O)O)N1 (configuration not stated) | – | – | – | – | 0.884 | 0.889 | 0.752 | 0.86 |
| O=C1CC[C@@H](C(=O)O)N1 [PIDOLIC ACID] | 0.206 | 0.333 | 0.093 | 0.586 | – | – | – | – |
